For experiment [1], the target named is T1, Histamine H3 receptor (Homo sapiens, UniProt Q9Y5N1). Description: Displacement of [125I]iodoproxyfan from human recombinant histamine H3 receptor expressed in human SK-N-MC cells. The experiment is classed as cell-based. In a few lines: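 Cells stably expressing human H3 were grown to confluence, washed in PBS, pelleted and stored at −80 °C. Pellets were homogenized in 50 mM Tris–HCl, 5 mM EDTA, pH 7.5, spun at 1000g for 5 min, then at 25,000g for 25 min.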
T1 sequence (Q9Y5N1 whole entry): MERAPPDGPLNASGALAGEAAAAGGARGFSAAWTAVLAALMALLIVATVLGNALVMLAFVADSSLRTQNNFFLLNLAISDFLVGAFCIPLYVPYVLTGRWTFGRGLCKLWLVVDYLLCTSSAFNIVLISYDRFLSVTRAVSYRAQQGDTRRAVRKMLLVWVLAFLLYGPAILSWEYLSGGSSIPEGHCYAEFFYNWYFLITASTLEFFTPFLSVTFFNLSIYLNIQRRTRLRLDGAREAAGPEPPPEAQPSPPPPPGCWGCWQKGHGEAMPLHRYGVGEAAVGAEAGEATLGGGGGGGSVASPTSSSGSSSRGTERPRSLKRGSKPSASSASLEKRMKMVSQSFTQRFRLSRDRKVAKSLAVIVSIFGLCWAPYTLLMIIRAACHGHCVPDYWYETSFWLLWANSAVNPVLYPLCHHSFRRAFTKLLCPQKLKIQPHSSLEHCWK
Background: In a radioligand displacement assay an active substance lowers the binding of a labelled ligand.

Experiment [2] concerns the target T2, Histamine H3 receptor (Rattus norvegicus, UniProt Q9QYN8). Nature of the experiment: Antagonist activity rat recombinant histamine H3 receptor expressed in human SK-N-MC cells. The experiment is classed as functional, cell-based. The settings on record: read-out: pA2 (converted).
Experiment [3] addresses T1, Histamine H3 receptor. Nature of the experiment: Antagonist activity at human recombinant histamine H3 receptor expressed in human SK-N-MC cells. The experiment is classed as functional, cell-based. The settings on record: read-out: pA2 (converted).
Experiment [4] deals with T2, Histamine H3 receptor. Description: Displacement of [125I]iodoproxyfan from rat recombinant histamine H3 receptor expressed in human SK-N-MC cells. The experiment is classed as cell-based.
For experiment [5], the system named is Rattus norvegicus. Description: Ex vivo histamine H3 receptor occupancy in rat striatum at 0.3 mg/kg, po. The experiment is classed as functional. The method in brief:
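Rats were dosed orally, and striatal H3 receptor occupancy was measured ex vivo 60 min after dosing. Plasma and brain drug levels were taken at the same time. Values are mean ± SEM, n = 3.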

Each structure is given as a SMILES string.

T2 sequence (Q9QYN8 whole entry): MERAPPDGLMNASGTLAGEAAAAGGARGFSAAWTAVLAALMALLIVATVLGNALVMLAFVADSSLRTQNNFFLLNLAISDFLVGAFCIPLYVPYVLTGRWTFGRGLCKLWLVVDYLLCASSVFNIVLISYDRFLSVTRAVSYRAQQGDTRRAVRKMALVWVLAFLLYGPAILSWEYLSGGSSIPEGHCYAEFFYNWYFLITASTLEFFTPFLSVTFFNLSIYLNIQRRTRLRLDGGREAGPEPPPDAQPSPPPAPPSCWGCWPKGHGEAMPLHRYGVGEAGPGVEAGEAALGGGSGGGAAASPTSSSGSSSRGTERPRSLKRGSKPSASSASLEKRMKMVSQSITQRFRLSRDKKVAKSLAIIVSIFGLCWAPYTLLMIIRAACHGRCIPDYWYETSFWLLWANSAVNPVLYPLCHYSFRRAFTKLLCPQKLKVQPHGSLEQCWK

As a reminder, the Ki is the dissociation constant of the complex between target and ligand, obtained from inhibition or displacement. As to `CC(C)N1CCOC(COc2ccccc2)C1` (stereo not given), the Ki in experiment [1] was found to be 4800 nM.

Turning to `CCOc1ccccc1OCC1CN(C2CC2)CCO1` (stereo not given), the Ki in experiment [1] is greater than 10000 nM.

Turning to `CCOc1ccccc1OCC1CN(C2CCCC2)CCO1` (stereo not given), in experiment [1], the Ki amounted to 5300 nM.

On to `c1cc(OC[C@H]2CN(C3CCCC3)CCO2)ccc1CN1CCOCC1`, for which the Ki was found to be 31 nM in experiment [1] and 121 nM in experiment [4]. The Kb in experiment [2] was 43.7 nM; in experiment [3], 7.94 nM.

Take `c1cc(CN2CCOCC2)cc(OCC2CN(C3CCC3)CCO2)c1` (stereo not given): the Ki in experiment [1] was found to be 37 nM; in experiment [4], 277 nM. Besides, the Kb in experiment [2] is 79.4 nM; in experiment [3], 14.1 nM.

As for `c1cc(OCC2CN(C3CCCC3)CCO2)ccc1CN1CCCC1` (stereo not given), the Ki in experiment [1] was 2.2 nM; in experiment [4], 9.8 nM. Also, the Kb in experiment [2] was 1.58 nM; in experiment [3] it was 0.331 nM.

Consider `CC(C)N1CCOC(COc2cccc(CN3CCOCC3)c2)C1` (stereo not given), for which the Ki in experiment [1] was determined as 102 nM; in experiment [4] it was 562 nM. The Kb in experiment [2] was 251 nM; in experiment [3], 44.7 nM.

Regarding `c1cc(OCC2CN(C3CCCC3)CCO2)ccc1CN1CCCCC1` (stereo not given), the Ki in experiment [1] worked out at 2.5 nM; in experiment [4] it was 10 nM. For the same compound, the results for the Kb in experiment [2] and in experiment [3] were 1.55 nM and 0.148 nM, respectively.

Regarding `CCOc1ccccc1OCC1CN(C2CCC2)CCO1` (stereo not given), the Ki in experiment [1] worked out at 7100 nM.

For `CCOc1ccccc1OCC1CN(C(C)C)CCO1` (stereo not given), in experiment [1], the Ki amounted to 9000 nM.

Consider `c1cc(OC[C@@H]2CN(C3CCCC3)CCO2)ccc1CN1CCOCC1`, for which the Ki in experiment [1] came to 1.9 nM; in experiment [4], 9.7 nM. The Kb was 2.14 nM in experiment [2] and 0.38 nM in experiment [3]. Also, the Activity in experiment [5] is reported as 80%.

On to `CN1CCOC(COc2ccc(CN3CCOCC3)cc2)C1` (stereo not given), for which the Ki in experiment [1] amounted to 2100 nM.

`c1cc(OCC2CN(C3CC3)CCO2)ccc1CN1CCOCC1` (stereo not given): the Ki in experiment [1] turned out to be 106 nM.

For `CCN1CCOC(COc2ccc(CN3CCOCC3)cc2)C1` (stereo not given), in experiment [1], the Ki was determined as 165 nM.

Regarding `CC(C)N1CCOC(COc2ccc(CN3CCOCC3)cc2)C1` (stereo not given), the Ki in experiment [1] worked out at 49 nM; in experiment [4], 92 nM.

For the compound `c1cc(OCC2CN(C3CCC3)CCO2)ccc1CN1CCOCC1` (stereo not given), the values for the Ki in experiment [1] and in experiment [4] were 18 nM and 75 nM, respectively. For the same compound, the results for the Kb in experiment [2] and in experiment [3] were 19.1 nM and 3.09 nM, respectively.

Take `c1cc(OCC2CN(C3CCCC3)CCO2)ccc1CN1CCOCC1` (stereo not given): the Ki turned out to be 3.6 nM in experiment [1] and 20 nM in experiment [4]. Further, the Kb is 4.79 nM in experiment [2] and 0.955 nM in experiment [3].

`c1ccc(OCC2CNCCO2)cc1` (stereo not given): in experiment [1], the Ki was greater than 10000 nM.

As for `c1cc(CN2CCOCC2)cc(OCC2CN(C3CC3)CCO2)c1` (stereo not given), the Ki in experiment [1] turned out to be 566 nM.

For the origin of these results see ChEMBL document CHEMBL1143437, “2-Aryloxymethylmorpholine histamine H(3) antagonists” (Bioorg Med Chem Lett, 2008).
